FLuc stim CS: firefly luciferase counter-screen for stimulation assays | AID 1027 | activation factor at 10 µM | 200,000 tested, under 10 active | P08659 | ATPlite luciferase biochemical, luminescence, 10 min; 0 = ATP-free wells, 1 = DMSO control;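 active = luciferase activation factor, scaled between plate controls, of at least 2 with compound at 10 µM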
Target sequence (P08659 whole entry, looked up): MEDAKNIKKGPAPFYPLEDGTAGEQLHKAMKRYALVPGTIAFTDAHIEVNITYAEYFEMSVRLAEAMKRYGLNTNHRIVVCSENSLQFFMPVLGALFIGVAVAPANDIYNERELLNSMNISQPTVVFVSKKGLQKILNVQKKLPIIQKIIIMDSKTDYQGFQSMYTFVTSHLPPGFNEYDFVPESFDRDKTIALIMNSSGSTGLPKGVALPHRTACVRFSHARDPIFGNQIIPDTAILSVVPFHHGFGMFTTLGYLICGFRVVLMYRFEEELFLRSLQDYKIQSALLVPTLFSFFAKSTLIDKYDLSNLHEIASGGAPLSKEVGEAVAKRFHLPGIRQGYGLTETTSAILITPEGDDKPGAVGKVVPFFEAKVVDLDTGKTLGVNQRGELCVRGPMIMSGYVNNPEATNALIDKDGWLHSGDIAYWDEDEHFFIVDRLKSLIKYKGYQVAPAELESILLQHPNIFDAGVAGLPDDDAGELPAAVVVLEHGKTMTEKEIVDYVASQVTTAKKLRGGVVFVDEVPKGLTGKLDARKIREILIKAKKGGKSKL
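Material: Luciferase/luciferin reagent mix; Doses: test compounds dosed from 2 mM stocks in 100% DMSO; Schedule: 10 min incubation after luciferase reagent addition, room temperature; Measured by: luminescence from luciferase reaction; Read-out: luminescence gain marking luciferase activators.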
TRAIL sens C8: caspase-8 TRAIL sensitization; 360,000 compounds, 1% hits; inhibition (viability loss, TRAIL sensitization), % at 10 µM; NB7+C8 cells + TRAIL, ATPlite viability luminescence;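 active = compounds causing at least 50% loss of cell viability in the single-dose screen, relative to plate controls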
PPC-1+TRAIL kill: compounds killing PPC-1 cancer cells with TRAIL present (potentiator screen, no TRAIL-free arm) | 220,000 compounds, 0.41% hits | PPC-1 cells + TRAIL, ATPLite viability luminescence | AID 1443 | cell killing (% activity), % at 4 µM or 5 µM;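 active = cell killing above 50% in the first pass at 4 µM, then a duplicate retest at 5 µM averaging 50% or more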
FLuc inh counter: Photinus pyralis luciferase inhibition counter-screen. AID 1006. inhibition, % at 10 µM. P08659. ATPLite firefly luciferase biochemical luminescence, 10 min. 200,000 compounds, 1.5% hits;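 active = inhibition above about 50% when tested at 10 µM, limit read from the data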
Numbers stand for hits; – = inactive; · = no result shown. Only some compounds are listed: those with a hit (about 1.5% of all), similar ones and a draw of the others.

SMILES	FLuc stim CS	TRAIL sens C8	PPC-1+TRAIL kill	FLuc inh counter
NS(=O)(=O)c1ccc(N/N=C/c2cn(-c3ccccc3)nc2-c2ccccc2)c([N+](=O)[O-])c1	–	54.0	–	–
O=S(=O)(c1ccccc1)[C@@]1(c2ccccc2)C[C@@H]2ON=C(c3cccc(-c4ccccc4)c3)[C@@H]2C1	·	–	·	·
CC(=O)c1ccc(C(=O)N2CCC(n3nccc3NC(=O)C3CC3)CC2)cc1	·	–	·	·
OC[C@@H]1CN(Cc2ccc(-c3ccccc3)cc2)C[C@H](n2cnc3c(N4CCOCC4)ncnc32)O1	·	–	·	·
N#C/C(=C/c1ccc(N2CCOCC2)o1)C(=O)Nc1ccccc1	–	–	–	55.2
CC(C)(C)CC(=O)O/N=C(\N)c1ccccn1	–	–	–	51.1
CN(CC(=O)Nc1ccccc1Cl)CC(=O)Nc1cccc2ccccc12	·	–	·	·
Cc1cc(Cl)ccc1NC(=O)CN1C(=O)C(=O)N(C2CCCC2)C1=O	·	–	·	·
CCN(CC)S(=O)(=O)c1ccc(Cl)c(C(=O)Nc2cc(C)nn2-c2ccccc2)c1	–	–	50.9	–
N/C(=N\OC(=O)c1ccco1)c1ccccn1	–	–	–	55.1
Cc1cccc(Nc2nc(N)nc(CCl)n2)c1	·	90	–	·
COc1cccc(Nc2nc(C(N)Cc3ccccc3)cs2)n1 (stereo unspecified)	·	–	·	·
CCNc1nnc(SCC(=O)NC2CCCCCC2)s1	·	–	·	·
c1ccc2nc3c(nc2c1)[nH]c1ccccc13	–	51.9	–	–
O=C(NCCc1c[nH]c2ccccc12)c1[nH]c(C(F)(F)F)nc1-c1ccccc1	·	–	·	·
CCS(=O)(=O)N1CCC(NC(=O)C(Cc2ccc(OC)c(OC)c2)NC(C)=O)CC1 (stereo unspecified)	·	–	·	·
COc1ccc(NC(=O)C2(N(CC(C)C)C(=O)Cn3nnnc3N)CCCCC2)cc1	–	–	55.6	–
COc1ccc(C(=O)NNC(=S)Nc2ccccc2)cc1	–	–	–	57.1
CSc1ccc(-c2cccc3nncn23)cc1	·	–	·	·
COc1ccc(CN2CCN(C3CCC3)CC2CCO)cc1C (stereo unspecified)	·	–	·	·
CC1Oc2ccc(C#N)cc2N(Cc2cccc(F)c2)C1=O (stereo unspecified)	·	–	·	·
CCc1nc(N)nc(N)c1-c1ccc(Cl)c(N=[N+]=[N-])c1	·	82.6	·	·
O=C(Cn1nc(C(F)F)cc1C1CC1)NCCC1=CCCCC1	–	–	–	–
COc1ccc2nc(-c3ccccc3)[nH]c2c1	–	51.2	–	74.5
Fc1ccc(F)c(C2=NNC(=Nc3ccccc3F)SC2)c1	–	–	–	–
SMILES	FLuc stim CS	TRAIL sens C8	PPC-1+TRAIL kill	FLuc inh counter
Nc1cccc2nsnc12	·	–	–	·
CCc1nnc(NC(=O)CSc2ccc(-c3ccc(-n4cccn4)cc3)nn2)s1	·	77	·	·
CCOC(=O)c1cc2c(c(CCO)n1)[C@@H](CCO)N(S(=O)(=O)C(C)(C)C)C2	·	–	·	·
COc1cccc(OC)c1C(=O)Nc1cccc(-c2ccc(N3CCOCC3)nn2)c1	·	73	·	·
CCCCNC(=O)C1(C)CCCCN1C(=O)c1ccc2c(c1)C(C)(C)CCC2(C)C (stereo unspecified)	·	–	·	·
C[C@@H]1CN([C@H](C)CO)C(=O)CCCn2nncc2CO[C@H]1CN(C)S(=O)(=O)c1ccc(C#N)cc1	·	–	·	·
O=C(N/N=C/c1cccc([N+](=O)[O-])c1)c1cc(-c2ccc3c4c(cccc24)CC3)n[nH]1	–	–	–	–
O=C(NCc1nnc2c(C(F)(F)F)cc(Cl)cn12)c1ccco1	·	–	·	·
O=C(/C(C=Nc1ccc(Br)cc1)=C(/O)c1ccco1)C(F)(F)F	–	–	60.3	65.7
CCC1CCCCN1S(=O)(=O)c1ccc(NC(=O)c2ccncc2)cc1 (stereo unspecified)	·	–	·	·
CN(C(=O)CN1CCN(c2ccccc2F)CC1)C1CCCc2ccccc21 (stereo unspecified)	·	–	·	·
CCOc1cccc(/C=N/NC(=S)Nc2ccccc2[N+](=O)[O-])c1O	–	52.6	–	–
Cc1cccc(NC(=O)c2cnc3sccn3c2=O)c1C	–	–	–	–
COc1ccncc1-c1csc(C(O)c2ccccc2)n1 (stereo unspecified)	·	–	·	·
CCCc1nc2c(Cl)cc(C(F)(F)F)cn2c1Cc1ccc(OC)cc1C	·	–	·	·
O=C(Nc1ccc2c(c1)CCC2)c1ccc(F)cc1	–	51.8	–	69.5
CCCCOc1ccc(C(=O)Nc2ccc(OCC(=O)N3CCOCC3)cc2)cc1	·	70	·	·
Cc1ccc[n+](CC(=O)Nc2nc3ccccc3s2)c1	–	–	–	–
CCOC(=O)c1c(NC(=O)C(=O)N/N=C/c2ccccc2O)sc2c1CCCCC2	–	–	–	–
CC(=N/O)/C(C)=N\NC(=O)c1ccccn1	–	–	–	51.2
CC(=O)c1ccccc1NC(=O)C1CCCN(C(=O)c2ccc(Cl)cc2)C1 (stereo unspecified)	·	–	·	·
CCOc1ccc(NC(=O)c2nn(C)cc2Br)cc1	–	–	–	70
O=C(NC(=S)Nc1ccccc1)c1ccc(-c2ccccc2)cc1	–	–	53.6	–
COc1ccc(C(C(=O)NC2CCCC2)N(C(=O)c2snc(-c3ccc(F)cc3)c2N)c2ccc(F)cc2)cc1 (stereo unspecified)	–	50.5	–	–
O=C(N/N=C/c1cccc2nccnc12)c1ccccc1O	·	–	–	·
SMILES	FLuc stim CS	TRAIL sens C8	PPC-1+TRAIL kill	FLuc inh counter
COc1ccc(C(=O)N=c2sc3ccccc3n2C)cc1	–	–	–	69.1
COc1ccc2[nH]c(C(=O)Nc3ccc(C)c(F)c3)cc2c1	·	–	–	·
CCOC(=O)COc1ccc2c(=O)c(-c3ccccc3)coc2c1	·	–	–	·
CC(Oc1ccccc1)C(=O)Nc1ccc(F)c(S(=O)(=O)N2CCOCC2)c1 (stereo unspecified)	·	–	·	·
COC(=O)C1=C(C)N(Cc2ccccc2)C(=NCc2cccc(Cl)c2)N[C@H]1c1cccc(F)c1	·	80.8	·	·
CCN(Cc1nc2cc(OC)c(OC)cc2c(=O)[nH]1)C(=O)c1ccc(S(=O)(=O)N(C)C)cc1	–	–	–	–
CN(C)c1ccc(N=Nc2ccc(C(=O)O)cc2)cc1	·	50.6	·	·
CN(C)CCCN(C(=O)c1ccc(C(=O)c2ccccc2)cc1)c1nc2cc3c(cc2s1)OCO3	·	52.8	·	·
CN(C)CCCN(C(=O)/C=C/c1cccs1)c1nc2c(F)cccc2s1	–	55.0	–	–
CCOC(=O)Cc1csc(NC(=S)NC(=O)c2ccc(Cl)cc2)n1	–	50.9	–	58.8
O=C(c1ccsc1)N1CCCC(Nc2cccc(F)c2)C1 (stereo unspecified)	·	–	·	·
COC(=O)[C@]1(C)N[C@H](CN(C)C(=O)c2ccc(F)cc2)[C@@H]2C(=O)N(Cc3ccccc3)C(=O)[C@@H]21	·	–	·	·
O=c1[nH]c(CSc2ccccn2)nc2c1oc1ccccc12	–	–	–	60.9
N#C/C(=C/c1ccco1)c1nc2ccccc2s1	–	–	–	70.2
C/C(=C\C(=O)c1ccc(C)cc1)Nc1cccc(O)c1	–	–	–	65
Cc1cccc(-c2cc3c(nn2)-c2ccccc2C3=O)c1	–	–	–	61.7
Cc1cc(C(=O)Nc2sc3c(c2C#N)CCC3)no1	–	50.9	–	65.9
O=C(c1ccc(Br)o1)N1CCc2ccccc21	–	·	–	54

Screening data (PubChem BioAssay)
